The values that follow come from ChEMBL document CHEMBL1132259, “Non-peptide GPIIb/IIIa inhibitors. 20. Centrally constrained thienothiophene alpha-sulfonamides are potent, long acting in vivo inhibitors of platelet aggregation” (J Med Chem, 1999).

By Kd is commonly meant a measure of binding affinity in units of concentration. The term IC50 denotes the concentration needed to halve the response being measured.

Test [1] deals with T1, Integrin alpha-IIb/beta-3 (Homo sapiens, UniProt P05106+P08514). The test is described as follows: Displacement of L-762,745 from Fibrinogen Receptor of human platelets by flow cytometry. The method in brief:
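Resting human gel-filtered platelets at 2 × 10⁶ cells/mL final, incubated 2 h at room temperature with fluorescein-labelled L-762,745 (110 nM final) and competitor at 0.05–1000 nM. Read by flow cytometry (FACScan).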
Target sequence in this assay (P05106 27-788 limits assumed): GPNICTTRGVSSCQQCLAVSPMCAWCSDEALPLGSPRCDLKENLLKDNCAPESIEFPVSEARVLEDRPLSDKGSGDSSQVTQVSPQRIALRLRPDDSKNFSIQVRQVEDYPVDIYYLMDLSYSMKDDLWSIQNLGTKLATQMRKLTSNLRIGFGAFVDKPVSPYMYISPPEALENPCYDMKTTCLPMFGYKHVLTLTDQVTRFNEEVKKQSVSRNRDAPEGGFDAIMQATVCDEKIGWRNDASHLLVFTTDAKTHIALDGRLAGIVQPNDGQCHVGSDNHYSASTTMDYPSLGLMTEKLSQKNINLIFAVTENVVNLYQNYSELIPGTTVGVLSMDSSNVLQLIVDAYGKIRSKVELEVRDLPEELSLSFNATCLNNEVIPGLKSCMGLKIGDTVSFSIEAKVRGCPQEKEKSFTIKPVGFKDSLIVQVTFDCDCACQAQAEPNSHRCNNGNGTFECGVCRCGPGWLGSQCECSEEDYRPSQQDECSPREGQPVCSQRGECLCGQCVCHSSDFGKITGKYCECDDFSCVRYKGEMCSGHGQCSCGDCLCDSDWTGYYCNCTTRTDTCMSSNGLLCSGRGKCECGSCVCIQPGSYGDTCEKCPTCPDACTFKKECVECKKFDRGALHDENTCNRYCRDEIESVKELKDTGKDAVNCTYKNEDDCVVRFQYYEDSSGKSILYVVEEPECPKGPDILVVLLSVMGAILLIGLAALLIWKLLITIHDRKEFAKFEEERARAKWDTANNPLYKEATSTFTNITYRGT
Target sequence in this assay (P08514 32-887 limits assumed): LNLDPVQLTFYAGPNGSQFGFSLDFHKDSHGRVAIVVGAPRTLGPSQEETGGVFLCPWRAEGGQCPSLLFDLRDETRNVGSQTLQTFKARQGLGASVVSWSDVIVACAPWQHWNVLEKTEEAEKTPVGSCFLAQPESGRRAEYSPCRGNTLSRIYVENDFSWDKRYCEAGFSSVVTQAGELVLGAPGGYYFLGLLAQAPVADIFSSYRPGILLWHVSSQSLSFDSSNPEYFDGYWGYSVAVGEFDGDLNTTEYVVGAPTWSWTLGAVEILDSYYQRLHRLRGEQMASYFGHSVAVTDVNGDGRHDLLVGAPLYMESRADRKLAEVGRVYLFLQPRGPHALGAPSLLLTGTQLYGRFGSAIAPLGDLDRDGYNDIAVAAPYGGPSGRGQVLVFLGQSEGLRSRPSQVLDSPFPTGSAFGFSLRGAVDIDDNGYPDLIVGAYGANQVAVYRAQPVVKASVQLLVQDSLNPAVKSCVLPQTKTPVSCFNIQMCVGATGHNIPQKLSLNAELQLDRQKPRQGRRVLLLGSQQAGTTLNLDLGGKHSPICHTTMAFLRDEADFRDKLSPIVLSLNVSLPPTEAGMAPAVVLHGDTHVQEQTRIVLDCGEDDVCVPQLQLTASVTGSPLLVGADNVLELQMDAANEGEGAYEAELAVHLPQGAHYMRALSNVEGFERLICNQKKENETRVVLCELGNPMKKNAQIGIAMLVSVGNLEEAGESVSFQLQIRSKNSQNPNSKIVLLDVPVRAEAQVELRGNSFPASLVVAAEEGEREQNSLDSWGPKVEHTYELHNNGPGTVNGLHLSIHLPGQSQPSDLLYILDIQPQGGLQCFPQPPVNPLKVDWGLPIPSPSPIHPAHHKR
Target sequence in this assay (P08514 891-1039 limits assumed): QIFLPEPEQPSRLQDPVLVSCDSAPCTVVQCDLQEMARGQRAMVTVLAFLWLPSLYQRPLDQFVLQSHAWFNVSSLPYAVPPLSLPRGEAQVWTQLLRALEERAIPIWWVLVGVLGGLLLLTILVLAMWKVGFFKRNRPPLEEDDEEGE

Test [2] addresses T1, Integrin alpha-IIb/beta-3. The test is described as follows: Inhibition of [125I]L-692884 binding to purified GPIIb/IIIa by silicate scintillation proximity assay(SPA). Type of test: protein-complex assay. A general note: In a scintillation proximity assay essentially only radioactivity close to the scintillant gives light.
Test [3] has as its target T1, Integrin alpha-IIb/beta-3. The test is described as follows: Equilibrium dissociation constant was measured from displacement of L-762,745 from Fibrinogen receptor of human platelets by flow cytometry. For orientation: In flow cytometry, cells or beads pass a laser one at a time.
Target sequence in this assay (P05106 27-788 limits assumed): as the sequence (P05106 27-788 limits assumed) above
Target sequence in this assay (P08514 32-887 limits assumed): as the sequence (P08514 32-887 limits assumed) above
Target sequence in this assay (P08514 891-1039 limits assumed): as the sequence (P08514 891-1039 limits assumed) above
For test [4], the target named is T1, Integrin alpha-IIb/beta-3. Description: In vitro inhibition of [125I]L-692884 binding to Fibrinogen receptor by silicate scintillation proximity assay(SPA). Type of test: protein-complex assay.

Compound `CS(=O)(=O)N[C@@H](CNC(=O)c1cc2cc(CCC3CCNCC3)sc2s1)C(=O)O` had a Kd in test [1] of 52 nM. In addition, the ED50 in test [2] came to 1.2 nM.
`O=C(NC[C@H](NS(=O)(=O)c1ccccc1)C(=O)O)c1cc2sc(CCC3CCNCC3)cc2s1` returned a Kd in test [3] of 0.15 nM. This lies in the sub-nanomolar range.
On to `CCOCCS(=O)(=O)N[C@@H](CNC(=O)c1cc2sc(CCC3CCNCC3)cc2s1)C(=O)O`, for which binding in test [1] was characterised by a dissociation constant (Kd) of 1.1 nM. This compound displayed an ED50 in test [2] of 0.27 nM.
As for `CCCCS(=O)(=O)N[C@@H](CNC(=O)c1cc2sc(CCC3CCNCC3)cc2s1)C(=O)O`, the half-maximal inhibitory concentration (IC50) in test [4] worked out at 0.21 nM. Besides, in test [3], the dissociation constant Kd worked out at 3 nM.
The corresponding values for `O=C(NC[C@H](NS(=O)(=O)c1ccc(Cl)cc1)C(=O)O)c1cc2cc(CCC3CCNCC3)sc2s1` are 0.09 nM and 0.026 nM.
The corresponding values for `O=C(NC[C@H](NS(=O)(=O)c1ccccc1)C(=O)O)c1cc2cc(CCC3CCNCC3)sc2s1` are 0.03 nM and 0.023 nM.
The corresponding values for `O=C(O)CCNC(=O)c1ccc2c(c1)C(=O)N(CCC1CCNCC1)C2` are 13 nM and 550 nM.
In test [1], `CCCCS(=O)(=O)N[C@@H](CNC(=O)c1cc2cc(CCC3CCNCC3)sc2s1)C(=O)O` came in with a dissociation constant Kd of 5.6 nM. In test [2], this compound returned an ED50 of 0.12 nM.
In test [4], `O=C(NC[C@H](NS(=O)(=O)c1cccs1)C(=O)O)c1cc2sc(CCC3CCNCC3)cc2s1` displayed an IC50 of 0.04 nM. This compound also gave a Kd in test [3] of 0.092 nM.
In test [4], `O=C(NC[C@H](NS(=O)(=O)c1cccnc1)C(=O)O)c1cc2cc(CCC3CCNCC3)sc2s1` came in with an IC50 of 0.047 nM. In test [3], this compound had a Kd of 0.07 nM.
For `O=C(NC[C@H](NS(=O)(=O)c1cccs1)C(=O)O)c1cc2cc(CCC3CCNCC3)sc2s1`, in test [4], the IC50 came out at 0.04 nM. In addition, binding in test [3] was characterised by a dissociation constant (Kd) of 0.15 nM.
`O=C(NC[C@H](NS(=O)(=O)c1cccnc1)C(=O)O)c1cc2sc(CCC3CCNCC3)cc2s1` showed a Kd in test [1] of 0.08 nM. Moreover, the ED50 in test [2] came out at 0.11 nM.
For `O=C(NCC(NS(=O)(=O)c1cccnc1)C(=O)O)c1cc2cc(CCC3CCNCC3)sc2s1` (single isomer, unassigned), in test [3], the Kd came out at 28 nM. The compound further showed an ED50 in test [2] of 0.47 nM.
`O=C(NC[C@H](NS(=O)(=O)c1cccnc1)C(=O)O)c1cc2cc(C3CCNCC3)sc2s1` gave an IC50 in test [4] of 0.45 nM. Besides, in test [3], binding was put at a Kd of 22 nM.
The corresponding values for `O=C(NC[C@H](NS(=O)(=O)c1cccnc1)C(=O)O)c1cc2cc(CCCC3CCNCC3)sc2s1` are 0.07 nM and 17 nM.
As for `CCOCCS(=O)(=O)N[C@@H](CNC(=O)c1cc2cc(CCC3CCNCC3)sc2s1)C(=O)O`, the Kd in test [1] was determined as 1.2 nM. The compound also showed an ED50 in test [2] of 0.13 nM.
In test [3], `O=C(NC[C@H](NS(=O)(=O)c1cccnc1)C(=O)O)c1ccc2c(c1)C(=O)N(CCC1CCNCC1)C2` came in with a Kd of 2.2 nM.
